Laboratory results as given in ChEMBL document CHEMBL1156901, “Novel matrix metalloproteinase inhibitors derived from quinoxalinone scaffold (Part I)” (Bioorg Med Chem, 2010).
Active and inactive are the calls of the source. The calls are words filed in the database; no cut-off is given here.

Columns and labels:
[1] = target: 72 kDa type IV collagenase (Homo sapiens, UniProt P08253); assay: Inhibition of MMP2
How it was run: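 Gelatinase A (MMP-2) with succinylated gelatin substrate and inhibitor in 50 mM sodium borate, pH 8.5, incubated 30 min at 37 °C. 0.03% trinitrobenzenesulfonic acid then added for a further 20 min. Absorbance read at 450 nm.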

[2] = target: Aminopeptidase N (Sus scrofa) (UniProt P15145); assay: Inhibition of APN assessed as substrate hydrolysis by UV/vis spectrophotometer
[3] = test system: SK-OV-3; assay: Antiproliferative activity against human SKOV3 cells after 48 hrs by MTT assay; assay type: functional, cell-based; details: SK-OV-3, 48 h
How it was run: (§1)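 RPMI1640 with 10% FBS, 37 °C, 5% CO2. Cells seeded at 10,000 per well and grown 4 h in complete medium. Compound added at 1600, 800, 400, 200 or 100 µg/ml for 48 h. 0.5% MTT then added for 4 h, formazan dissolved in DMSO over 15 min, OD read at 570 nm. IC50 taken as concentration giving 50% growth inhibition.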

[4] = test system: K562; assay: Antiproliferative activity against human K562 cells after 48 hrs by MTT assay; assay type: functional, cell-based; how it was run: as §1
[5] = test system: HL-60; assay: Antiproliferative activity against human HL60 cells after 48 hrs by MTT assay; assay type: functional, cell-based; how it was run: as §1

Chain of 72 kDa type IV collagenase (P08253 whole entry): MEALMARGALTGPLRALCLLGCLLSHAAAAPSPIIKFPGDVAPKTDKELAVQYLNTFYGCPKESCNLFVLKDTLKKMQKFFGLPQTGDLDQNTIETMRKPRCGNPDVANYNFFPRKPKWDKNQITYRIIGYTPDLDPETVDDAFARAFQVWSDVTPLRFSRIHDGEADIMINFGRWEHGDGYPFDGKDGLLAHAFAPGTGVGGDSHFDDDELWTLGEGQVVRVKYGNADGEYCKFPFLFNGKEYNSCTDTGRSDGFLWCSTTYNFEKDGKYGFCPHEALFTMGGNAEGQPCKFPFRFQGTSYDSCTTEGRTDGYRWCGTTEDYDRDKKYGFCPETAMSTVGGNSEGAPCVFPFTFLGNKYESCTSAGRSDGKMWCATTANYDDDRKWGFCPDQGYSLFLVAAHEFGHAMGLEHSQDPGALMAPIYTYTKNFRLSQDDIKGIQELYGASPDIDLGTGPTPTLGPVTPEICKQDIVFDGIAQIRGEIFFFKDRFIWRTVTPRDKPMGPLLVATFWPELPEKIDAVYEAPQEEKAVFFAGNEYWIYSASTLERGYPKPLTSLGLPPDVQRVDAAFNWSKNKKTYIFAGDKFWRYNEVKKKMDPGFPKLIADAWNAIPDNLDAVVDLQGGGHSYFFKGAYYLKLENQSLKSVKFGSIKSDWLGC
Chain of Aminopeptidase N (Sus scrofa) (P15145 whole entry, looked up): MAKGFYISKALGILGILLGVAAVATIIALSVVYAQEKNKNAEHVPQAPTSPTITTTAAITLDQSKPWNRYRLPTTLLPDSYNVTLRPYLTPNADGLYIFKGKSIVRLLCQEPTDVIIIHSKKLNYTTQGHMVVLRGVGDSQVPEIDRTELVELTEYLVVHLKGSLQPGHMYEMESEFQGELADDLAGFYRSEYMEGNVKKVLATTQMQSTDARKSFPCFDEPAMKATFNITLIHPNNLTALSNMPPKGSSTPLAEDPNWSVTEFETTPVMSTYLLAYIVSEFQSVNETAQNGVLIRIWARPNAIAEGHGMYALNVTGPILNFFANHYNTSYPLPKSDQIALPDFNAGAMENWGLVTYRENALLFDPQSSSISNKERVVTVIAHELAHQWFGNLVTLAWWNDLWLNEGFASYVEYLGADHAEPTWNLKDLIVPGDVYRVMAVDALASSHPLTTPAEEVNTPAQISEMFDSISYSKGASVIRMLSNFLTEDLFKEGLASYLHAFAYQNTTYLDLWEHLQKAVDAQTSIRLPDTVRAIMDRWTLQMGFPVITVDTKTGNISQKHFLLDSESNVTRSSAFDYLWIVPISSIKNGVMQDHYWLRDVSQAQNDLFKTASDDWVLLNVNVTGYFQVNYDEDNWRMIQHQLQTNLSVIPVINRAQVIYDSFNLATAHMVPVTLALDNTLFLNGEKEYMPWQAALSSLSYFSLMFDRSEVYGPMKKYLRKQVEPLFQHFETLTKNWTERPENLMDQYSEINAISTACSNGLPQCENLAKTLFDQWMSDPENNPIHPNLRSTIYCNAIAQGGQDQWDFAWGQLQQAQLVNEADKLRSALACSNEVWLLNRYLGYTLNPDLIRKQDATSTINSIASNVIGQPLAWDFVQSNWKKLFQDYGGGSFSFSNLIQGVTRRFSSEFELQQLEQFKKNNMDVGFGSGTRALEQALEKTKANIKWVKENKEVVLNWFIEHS

Row | Structure (SMILES) | IC50 [1] [µM] | IC50 [2] | IC50 [3] [µM] | Activity [4] | Activity [5]
1 | COc1ccc(/C=C/C(=O)N2C[C@@H](NC(=O)c3cccnc3)C[C@H]2C(=O)NO)cc1OC | 5.6 | Not Active | 210 | – | –
2 | CCCCNC(=O)[C@H](Cc1ccccc1)NC(=O)Cn1c(=O)c(C)nc2ccccc21 | 106 | Not Active | – | – | –
3 | Cc1nc2ccccc2n(CC(=O)N[C@@H](Cc2ccccc2)C(=O)Nc2ccc(Cl)c(Cl)c2)c1=O | 26.2 | Not Active | 3020 | inactive | inactive
4 | Cc1nc2ccccc2n(CC(=O)N[C@@H](Cc2ccccc2)C(=O)Nc2ccc(F)cc2)c1=O | 124 | Not Active | – | – | –
5 | Cc1nc2ccccc2n(CC(=O)N[C@@H](Cc2ccccc2)C(=O)Nc2cccnc2)c1=O | 30 | Not Active | – | – | –
6 | CCCNC(=O)[C@H](Cc1ccccc1)NC(=O)Cn1c(=O)c(C)nc2ccccc21 | 56.6 | Not Active | – | – | –
7 | Cc1nc2ccccc2n(CC(=O)N[C@@H](Cc2ccccc2)C(=O)Nc2ccc(Br)cc2)c1=O | 2000 | Not Active | – | – | –
8 | Cc1cccc(NC(=O)[C@H](Cc2ccccc2)NC(=O)Cn2c(=O)c(C)nc3ccccc32)c1 | 6460 | Not Active | – | – | –
9 | Cc1nc2ccccc2n(CC(=O)N[C@@H](Cc2ccccc2)C(=O)NC(C)C)c1=O | 9430 | Not Active | – | – | –
10 | Cc1nc2ccccc2n(CC(=O)N[C@@H](Cc2ccccc2)C(=O)Nc2ccc(Cl)cc2)c1=O | 624 | Not Active | – | – | –
11 | COC(=O)C(CC(C)C)NC(=O)[C@@H](Cc1ccccc1)NC(=O)Cn1c(=O)c(C)nc2ccccc21 (stereo not given in full) | 1750 | Not Active | – | – | –
12 | Cc1nc2ccccc2n(CC(=O)N[C@@H](Cc2ccccc2)C(=O)Nc2ccc(F)c(Cl)c2)c1=O | 1360 | Not Active | – | – | –
13 | COC(=O)CCCNC(=O)[C@H](Cc1ccccc1)NC(=O)Cn1c(=O)c(C)nc2ccccc21 | 2760 | Not Active | – | – | –
14 | Cc1ccc(NC(=O)[C@H](Cc2ccccc2)NC(=O)Cn2c(=O)c(C)nc3ccccc32)cc1 | 10.5 | Not Active | 1980 | inactive | inactive
15 | Cc1ccccc1NC(=O)[C@H](Cc1ccccc1)NC(=O)Cn1c(=O)c(C)nc2ccccc21 | 37.3 | Not Active | – | – | –
16 | Cc1nc2ccccc2n(CC(=O)N[C@@H](Cc2ccccc2)C(=O)Nc2ccc(F)c(F)c2)c1=O | 24.2 | Not Active | – | – | –
17 | Cc1nc2ccccc2n(CC(=O)N[C@@H](Cc2ccccc2)C(=O)Nc2ccccc2)c1=O | 58.1 | Not Active | – | – | –
18 | CCN(CC)C(=O)[C@H](Cc1ccccc1)NC(=O)Cn1c(=O)c(C)nc2ccccc21 | 105 | Not Active | – | – | –
19 | COC(=O)CCCCCNC(=O)[C@H](Cc1ccccc1)NC(=O)Cn1c(=O)c(C)nc2ccccc21 | 11500 | Not Active | – | – | –
